Results: ChEMBL document CHEMBL4673249, “Anticancer Effects of Honokiol via Mitochondrial Dysfunction Are Strongly Enhanced by the Mitochondria-Targeting Carrier Berberine” (J Med Chem, 2020)
The source made the active and inactive calls. The calls are words filed in the database; no cut-off is given here.

Tests used:
A549 = test: Antiproliferative activity against human A549 cells assessed as reduction in cell viability after 48 hrs by MTT assay; assay type: functional, cell-based; conditions: A549, 48 h
How it was run: (§1)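 Cell lines grown at 37 °C in 5% CO2: A2780, A549, HL7702 and PC3 in RPMI 1640; HT29 in McCoy's 5A; HepG2 and PANC-1 in DMEM; all media with 10% FBS and penicillin/streptomycin. Cells seeded and left overnight, then exposed to compound for 48 h. MTT (5 mg/mL solution) added for 4 h at 37 °C, formazan dissolved in DMSO, absorbance read at 570 nm. IC50 taken from viability; run in triplicate.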

HT-29 [1] = test: Antiproliferative activity against human HT29 cells assessed as reduction in cell viability after 48 hrs by MTT assay; assay type: functional, cell-based; conditions: HT-29, 48 h; how it was run: as §1
HepG2 [2] = test: Induction of ROS generation in human HepG2 cells after 24 hrs by DCFH-DA staining based flow cytometric analysis; assay type: functional, cell-based
How it was run: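 HepG2 cells treated for the stated time, then loaded with 10 μM DCFH-DA in FBS-free medium for 30 min in the dark. Washed twice with PBS, trypsinized, pelleted at 1200 rpm for 5 min, resuspended in PBS and read by flow cytometry. Kit Rosup reagent served as positive agent.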

HepG2 [3] = test: Induction of morphological changes in human HepG2 cells assessed as accumulation of vacuoles at 3 uM after 24 hrs in presence of 3-MA by microscopic method; assay type: functional, cell-based
How it was run: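 HepG2 cells given 3 μM compound for 24 h with chloroquine (10 μM) or 3-methyladenine (1 mM). Vacuolization and viability examined, viability by MTT.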

HepG2 [4] = test: Induction of cell death in human HepG2 cells at 3 uM after 12 hrs by MTT assay; assay type: functional, cell-based
HepG2 [5] = test: Induction of morphological changes in human HepG2 cells assessed as effect on size of vacuoles at 3 uM after 24 hrs in presence of z-VAD-fmk by microscopic analysis; assay type: functional, cell-based
How it was run: (§2)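 HepG2 cells preincubated with or without z-VAD-fmk (20 μM, 2 h), then treated with 3 μM compound. Vacuole number and size judged from optical microscopy images.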

HepG2 [6] = test: Induction of morphological changes in human HepG2 cells assessed as effect on number of vacuoles at 3 uM after 24 hrs in presence of z-VAD-fmk by microscopic analysis; assay type: functional, cell-based; how it was run: as §2
HepG2 [7] = test: Induction of apoptosis in human HepG2 cells assessed as necrotic cells at 4 uM after 24 hrs in presence of z-VAD-fmk by annexin V/propidium iodide staining based flow cytometric analysis (reference value: 0.12%); assay type: functional
HepG2 [8] = test: Induction of apoptosis in human HepG2 cells assessed as accumulation of AIF in cytoplasm at 4 uM after 24 hrs by immunofluorescence assay; assay type: functional, cell-based
How it was run: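 HepG2 cells in glass-bottom dishes given 4 μM for 24 h. Fixed in methanol:acetone (1:1) for 10 min, blocked with 5% BSA for 1 h at room temperature. Anti-AIF antibody applied overnight at 4 °C, then Alexa Fluor 594 secondary; nuclei stained with DAPI. Imaged by confocal microscopy.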

HepG2 [9] = test: Induction of apoptosis in human HepG2 cells assessed as necrotic cells at 4 uM after 24 hrs by annexin V/propidium iodide staining based flow cytometric analysis (reference value: 0.11%); assay type: functional
HepG2 [10] = test: Induction of apoptosis in human HepG2 cells assessed as increase in cleaved-caspase 9 protein expression at 1 to 4 uM after 24 hrs by Western blot analysis; assay type: functional, cell-based; conditions: dose 1-4 µM
How it was run: (§3)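 HepG2 cells lysed in RIPA on ice for 20 min; protein measured by BCA. Lysates run on 10% SDS-PAGE and transferred to PVDF. Membranes blocked in 5% nonfat milk/TBST for 2 h, incubated with primary antibodies overnight at 4 °C, then HRP secondary antibody; bands detected by ECL.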

HepG2 [11] = test: Induction of apoptosis in human HepG2 cells assessed as increase in cleaved-caspase 8 protein expression at 1 to 4 uM after 24 hrs by Western blot analysis; assay type: functional, cell-based; conditions: dose 1-4 µM; how it was run: as §3
HepG2 [12] = test: Induction of apoptosis in human HepG2 cells after 24 hrs by annexin V/propidium iodide staining based flow cytometric analysis; assay type: functional, cell-based; conditions: dose 1-4 µM
[13] = Drug localization n human HepG2 cells mitochondria by MitoTracker staining based confocal microscopic analysis; assay type: ADME
How it was run: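 HepG2 cells in glass-bottom dishes were exposed to compound, then stained with 150 nM MitoTracker Red CMXRos for 20 min. Compound's own blue fluorescence imaged against the red mitochondrial signal by confocal microscopy.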

HepG2 [14] = test: Induction of mitochondrial morphological changes in human HepG2 cells assessed as dilation of mitochondria by measuring vacuoles at 3 uM measured up to 30 hrs […] by TEM analysis; assay type: functional, cell-based; conditions: time hrs <=30
How it was run: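 HepG2 cells given 3 μM for 15 h or 30 h, then fixed in 2.5% glutaraldehyde at 4 °C overnight. Dehydrated through graded alcohols, embedded in resin and examined by transmission electron microscopy.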

[15] = Selectivity ratio of IC50 for antiproliferative activity against human L02 cells to IC50 for antiproliferative activity human HepG2 cells; assay type: toxicity, cell-based; conditions: L02 cells and HepG2 cells, read-out: Ratio IC50
How it was run: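 MTT assay after 48 h drug exposure. Cells seeded overnight, MTT (5 mg/mL stock) added for 4 h at 37 °C, formazan dissolved in DMSO, absorbance read at 570 nm. IC50 taken from viability, repeated in triplicate, and the IC50 ratio calculated.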

HT-29 [16] = test: Induction of morphological changes in human HT29 cells assessed as accumulation of cytoplasmic vacuoles at 4 uM after 24 hrs by optical microscopic method; assay type: functional, cell-based
How it was run: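 Cells grown at 37 °C, 5% CO2 in media with 10% FBS and penicillin/streptomycin, then treated with compound. Cytoplasmic vacuoles judged by optical microscopy. Time course at 4 μM, or 10 h exposure across increasing concentrations.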

HepG2 [17] = test: Induction of apoptosis in human HepG2 cells assessed as viable cells at 4 uM after 24 hrs in presence of z-VAD-fmk by annexin V/propidium iodide staining based flow cytometric analysis (reference value: 92.8%); assay type: functional; conditions: read-out: Activity

With `C=CCc1ccc(O)c(-c2ccc(OCCCCCc3c4[n+](cc5c(OC)c(OC)ccc35)CCc3cc5c(cc3-4)OCO5)c(CC=C)c2)c1.[I-]` the IC50 (A549) was 3000 nM, the IC50 (HT-29 [1]) was greater than 5000 nM and the Activity (HepG2 [2]) was “Dose-dependent effect”. For the same compound, the Activity (HepG2 [3]) was “Active”, the Activity (HepG2 [4]) was “Active” and the Activity (HepG2 [5]) was “inactive”. The Activity (HepG2 [6]) was “inactive”, the Activity (HepG2 [7]) was 0.57% and the Activity (HepG2 [8]) was “Active”. The Activity (HepG2 [9]) was 0.41%, the Activity (HepG2 [10]) was “Active” and the Activity (HepG2 [11]) was “Active”. The Activity (HepG2 [12]) was “Dose-dependent effect”, the Drug uptake [13] was “Active” and the Activity (HepG2 [14]) was “Active”. The selectivity ratio [15] was 2.8, the Activity (HT-29 [16]) was “Active” and the viability at 4 µM (HepG2 [17]) was 73%.
